Compound activity from PubChem.
FLuc inh counter: Photinus pyralis luciferase inhibition counter-screen; inhibition, % at 10 µM; 200,000 compounds, 1.5% hits; AID 1006; P08659; ATPLite firefly luciferase biochemical luminescence, 10 min;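 active = inhibition above about 50% when tested at 10 µM, limit read from the data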
PKD1 kinase inh: inhibitors of human PKD1 kinase. Q15139. PKD1 kinase fluorescence polarization assay. inhibition, % (no concentration beside the values). 200,000 compounds, 0.056% hits; in the data active = inhibition above about 50%
PPC-1+TRAIL kill: compounds killing PPC-1 cancer cells with TRAIL present (potentiator screen, no TRAIL-free arm); PPC-1 cells + TRAIL, ATPLite viability luminescence; cell killing (% activity), % at 4 µM or 5 µM; 220,000 compounds, 0.41% hits;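 active = cell killing above 50% in the first pass at 4 µM, then a duplicate retest at 5 µM averaging 50% or more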;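 also: plate controls were cells with TRAIL plus DMSO for no effect and medium-only wells lacking cells for full effect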
Wee1 degr inh: human Wee1 degradation inhibition, primary screen; 220,000 compounds, 1.2% hits; HeLa Luc-Wee1K328M stability, luciferase luminescence; 100% = proteasome inhibitor MG132 effect; reporter increase, % at 5 µM; P30291; AID 1321;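 active = activation above the mean of all tested compounds plus 3 SD, set per screening run, cut at about 8.8% in these data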;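 also: cells exposed to compound for 20 h before luminescence read; 0% = DMSO alone and 100% = MG132 at 30 µM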
Target sequence (P30291 whole entry K328M): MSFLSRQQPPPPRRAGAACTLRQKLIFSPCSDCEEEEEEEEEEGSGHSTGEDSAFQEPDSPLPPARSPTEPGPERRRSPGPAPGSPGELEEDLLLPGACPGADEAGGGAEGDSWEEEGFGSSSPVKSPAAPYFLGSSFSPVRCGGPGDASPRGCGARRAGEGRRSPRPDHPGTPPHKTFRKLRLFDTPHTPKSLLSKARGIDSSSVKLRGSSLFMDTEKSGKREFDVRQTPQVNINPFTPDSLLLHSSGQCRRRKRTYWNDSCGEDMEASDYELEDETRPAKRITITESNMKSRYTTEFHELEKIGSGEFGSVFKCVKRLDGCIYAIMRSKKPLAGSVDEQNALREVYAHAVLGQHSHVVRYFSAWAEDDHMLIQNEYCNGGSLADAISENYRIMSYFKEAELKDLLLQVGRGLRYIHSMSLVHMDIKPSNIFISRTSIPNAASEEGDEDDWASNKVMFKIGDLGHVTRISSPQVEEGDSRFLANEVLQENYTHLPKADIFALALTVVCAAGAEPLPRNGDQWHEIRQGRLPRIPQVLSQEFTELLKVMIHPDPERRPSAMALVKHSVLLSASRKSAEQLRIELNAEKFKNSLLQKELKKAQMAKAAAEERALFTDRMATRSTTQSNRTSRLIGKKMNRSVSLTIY
FLuc act counter: firefly luciferase counter-screen for stimulation assays; P08659; ATPlite luciferase biochemical, luminescence, 10 min; 0 = ATP-free wells, 1 = DMSO control; 200,000 tested, under 10 active; activation factor at 10 µM;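 active = luciferase activation factor, scaled between plate controls, of at least 2 with compound at 10 µM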
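Assay system: Luciferase/luciferin detection reagent, cell-free biochemical luciferase assay / Read-out: luciferase activation / Benchmarks: No-ATP low control, compound-free enzyme-plus-ATP high control / Medium: PBS buffer for ATP / Detection: luminescence measurement of luciferase light output / Schedule: 10 min at ambient temperature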
TRAIL sens C8: sensitizes caspase-8 expressing cells to TRAIL. NB7+C8 cells + TRAIL, ATPlite viability luminescence. inhibition (viability loss, TRAIL sensitization), % at 10 µM. 360,000 compounds, 1% hits;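 active = compounds causing at least 50% loss of cell viability in the single-dose screen, relative to plate controls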
* marks the source's active call; other numbers are inactive results; . = no result shown. Most compounds without a hit are left out; they make up all but 2.2% or so of the library.

SMILES	FLuc inh counter	PKD1 kinase inh	PPC-1+TRAIL kill	Wee1 degr inh	FLuc act counter	TRAIL sens C8
Cc1cc(C(=O)Cn2nnc3ccccc3c2=O)c(C)n1Cc1cccs1	80.2*	18.7	43.8	5.4	0.2	58.1*
Cc1ccccc1NC(=O)CSc1nnc(CNC(=O)c2ccc3c(c2)OCO3)n1C	.	.	.	.	.	6.8
CCOC(=O)c1c(NC(=O)COc2ccccc2OCC)sc2c1CC(C)(C)NC2(C)C	.	.	.	.	.	91.4*
O=C(CSc1nccc(=O)[nH]1)NC1CCCC1	.	.	.	.	.	4.3
Cc1ccc(-c2nc(-c3ccccc3)no2)cc1	78.3*	-13.2	11.1	0.1	0.2	36.8
C(=N\N=C\c1ccccc1)/c1ccccc1	78.7*	-4.1	35.8	0.0	0.2	-6.9
O=C(NCc1n[nH]c(=S)n1-c1cccc(Cl)c1)c1ccc(S(=O)(=O)N2CCCC2)cc1	-1.1	1.4	-0.3	11.4*	1	-1.6
CC(=O)Nc1c(O)[nH]c2ccccc12	-3.4	-5.5	0.5	-0.9	1	-45.5
COc1ccccc1N(C(=O)CCl)c1cn(C(C)=O)c2ccccc12	.	.	22.6	1.6	.	92.5*
Clc1ccc(-n2cnc3c(Cl)ncnc32)cc1Cl	.	.	.	.	.	73.7*
O=C(CCn1c(=O)c2cccn2c2ccccc21)Nc1ccc(F)cc1	.	.	.	.	.	1.0
OC1CCN(c2c3c(nc4cc(-c5cccc(F)c5)nn24)CCCC3)CC1	1.7	-8.5	22.0	1.9	1	-0.8
Cc1ccc(CNC(=O)C2CC3Cn4c(nc5cc(Cl)c(Cl)cc54)C3N2C)o1 (stereo not given)	.	.	-8.9	.	.	-7.4
COC(C/C=C\[C@H](O)[C@@H](C)OCc1ccccc1)OC	.	.	.	.	.	-2.7
C=CC(=O)N1C/C(=C/c2ccc(F)cc2)C(=O)/C(=C\c2ccc(F)cc2)C1	.	.	.	.	.	92.6*
Cc1ccc(C)c(NC(=O)CN2C(=O)NC(CCc3ccccc3)C2=O)c1 (stereo not given)	.	.	.	.	.	6.3
NC(CCc1ccccc1)c1csc(NC(=O)Nc2ccccc2Oc2ccccc2)n1 (stereo not given)	.	.	.	.	.	87.4*
Cc1cc(NC(=O)c2ccc(Cl)cc2)c(C)cc1O	53.0*	2.4	32.8	0.7	0.5	15.4
CN1CCN(c2ccc(C(=O)c3ccc(F)cc3)cc2)CC1	13.9	11.3	22.7	9.0*	0.9	17.3
c1ccc(-c2cnnc(-c3ccccn3)n2)cc1	.	.	.	.	.	3.1
CC(C)Oc1ccc(-c2cc(C(=O)NCCN3CCOCC3)c3ccccc3n2)cc1	65.0*	-5.1	48.6	5.3	0.3	43.3
Cc1ccc(NC(=O)CSc2ncc3ccccn23)cc1	4.3	-6.1	-1.9	3.7	1	-8.4
CN(CCc1ccccc1)C(=O)c1ccc(NC(=O)Cc2ccc(NC(=O)C3CCCN(C(=O)C4CCCC4)C3)cc2)cc1 (stereo not given)	.	.	.	.	.	0.5
O=C1C2C3CC4C5C3C1C5C1(SCCS1)C42 (stereo not given)	.	.	.	.	.	-15.2
O=C(O)/C=C(\Oc1ccccc1)C1(O)CCCCC1	.	.	20.6	0.1	.	-0.7
SMILES	FLuc inh counter	PKD1 kinase inh	PPC-1+TRAIL kill	Wee1 degr inh	FLuc act counter	TRAIL sens C8
CC(C)c1ccccc1OCC(=O)Nc1cc(S(=O)(=O)N2CCOCC2)ccc1N1CCCC1	.	.	.	.	.	8.0
CC1(C)OC(C)(C)/C(=C/Nc2ccc(O)cc2)C1=O	7.6	-10.1	14.0	9.9*	0.9	11.8
Cc1noc(C)c1COc1cccc(C(=O)OCC(=O)N2CC(=O)Nc3ccccc32)c1	-4.0	-2.5	1.9	17.7*	1	12.0
O=C(/C=C/c1ccc(Cl)cc1Cl)c1ccc[nH]1	51.6*	-7.3	2.1	0.2	0.5	-3.0
COc1ccc(-c2cc(=O)c3ccccc3s2)cc1	67.1*	-2.1	40.8	2.0	0.3	53.7*
COc1ccc2[nH]c3c(c2c1)CCn1c-3nc2ccccc2c1=O	42.0	-3.6	45.5	12.8*	0.6	49.1
COC(CNC(=O)c1c[nH]c2ccc(S(=O)(=O)N(C)c3ccc(F)cc3)cc2c1=O)OC	.	.	.	.	.	-0.9
COc1ccc(N=Cc2c(O)c3ccccc3oc2=O)cc1	88.2*	-6.2	6.9	0.5	0.1	11.8
COc1ccc2sc3ccccc3c(=O)c2c1	23.5	13.1	8.5	2.4	0.8	2.5
CSc1sc(C(=O)NNC(C)=O)c2c1C=CCC2	.	.	16.3	-1.7	.	19.1
